# Most compounds without a hit are left out; they make up all but 2.1% or so of the library.
# XiGFP reactiv – reactivates the inactive X chromosome in mouse fibroblasts; XiGFP mouse fibroblasts, % GFP-positive cells imaging, 3 d; cells co-treated with 5-aza-dC sensitizer; scaled so ellipticine positive control = 100%; AID 743238; activation, % at 7.58 µM; 360,000 compounds, 0.055% hits;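 active = mean normalized replicate activation at least 10% and every replicate at or above 10%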;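 note: 0% = median of on-plate neutral control wells and 100% = ellipticine 6 µM median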
#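 System: SV40-immortalized XiGFP fibroblast cells, line 68-5-11 / Incubation: 3-day compound exposure, then 15 min fixation at room temperature / Compound: single concentration per compound, delivered by pin transfer / Buffer or medium: DMEM plus 5-aza-dC sensitizer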
# Cneo AK release – Cryptococcus neoformans lysis via adenylate kinase release; lysis activity, % at 15 µM; C. neoformans lysis, adenylate kinase release luminescence, 4 h; normalised: neutral wells 0, clomiphene wells 100; AID 651654; 360,000 compounds, 0.2% hits;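 active = mean lysis activity across replicates of at least 80%, whatever share of replicates individually reach that level; inactive = mean lysis activity below 80%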
#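 Material: C. neoformans cells | Amount: Yeast cell density of 5 × 10^6 cells/mL | Medium: Fresh YPD growth medium | Dosing: Single dose | Times: Static 4 h at 37 °C with compound, 1 h detection | Detection: AK luminescence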
# C2C12 statin – suppression of simvastatin myotoxicity; C2C12 myotubes + simvastatin, ATP luminescence, 48 h; scaled: DMSO 0, geranylgeraniol control 100; rescue of ATP level, % at 7.49 µM; AID 602340; 330,000 compounds, 0.78% hits;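 active = mean ATP rescue above about 67%, or every replicate alone reaching that limit, limit read from the data, passing the limit was not always enough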;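 note: myotubes were challenged with 10 µM simvastatin during compound exposure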
# DENV2 CPE rescue – inhibitors of DENV2 cytopathic effect; CPE inhibition, % at 9.99 µM; DENV2-infected cells, cytopathic effect rescue, plate reader; AID 651640; 350,000 compounds, 1.7% hits; in the data active = CPE inhibition above about 20%, passing the limit was not always enough; tested in BHK-21 cells;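 note: 0% = median of neutral control wells and 100% = median of positive control wells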
# Active calls of the source: *; / = no result shown.
SMILES,XiGFP reactiv,Cneo AK release,C2C12 statin,DENV2 CPE rescue
O=C(C[C@@H]1CC[C@H]2[C@@H](COC[C@H](O)CN2Cc2ccc(Oc3ccccc3)cc2)O1)N1CCCCC1,1,0,35,14
C[n+]1ccccc1COc1ccc(C(C)(C)C)cc1,0,/,/,23*
CC(C)C(=O)Nc1cc(S(=O)(=O)N2CCOCC2)ccc1N1CCCCC1,0,-1,108*,-9
C#CCN(C[C@@H]1[C@@H](OC(=O)Nc2cccs2)[C@@H](OC(=O)Nc2cccs2)C[C@H](C(=O)OC)[C@@H]1C(=O)OC)S(=O)(=O)c1ccc(C)cc1,0,/,/,19
Cc1ccc2ncccc2c1,/,0,2,55*
C[C@@H]1CCCCO[C@H](CN(C)C(=O)C2CCCCC2)[C@H](C)CN([C@H](C)CO)C(=O)c2cc(NS(=O)(=O)c3ccccc3)ccc2O1,0,-1,89*,0
O=C(Cc1ccccn1)c1ccc(Cl)cc1,0,-1,-5,-12
Cc1ccc(NS(=O)(=O)c2ccc(C)c(C(=O)N3CCN(C)CC3)c2)cc1,/,-1,123*,/
C[C@H]1O[C@H](O[C@H]2[C@H](O[C@@H]3CC[C@@]4(C)C(CC[C@]5(C)C4CC=C4[C@@H]6CC(C)(C)CC[C@]6(C(=O)O[C@@H]6O[C@H](CO)[C@@H](O)[C@H](O)[C@H]6O)CC[C@]45C)C3(C)C)O[C@H](C(=O)O)[C@@H](O)[C@@H]2O)[C@@H](O)[C@@H](O)[C@@H]1O (stereo partly specified),/,-1,-6,109*
O=C(c1ccccc1)c1ccc(OCC(O)CN2CCN(S(=O)(=O)N3CCCCC3)CC2)cc1 (stereo unspecified),/,0,77*,/
Cc1ccc(S(=O)(=O)N(C)C[C@H]2Oc3c(NC(=O)Nc4ccccc4)cccc3C(=O)N([C@@H](C)CO)C[C@H]2C)cc1,0,-5,123*,4
COc1ccc(NC(=O)N(C)C[C@@H]2Oc3ccc(NS(C)(=O)=O)cc3CC(=O)N([C@@H](C)CO)C[C@@H]2C)cc1,0,3,20,9
CC=Cc1ccc2n(c1=O)C[C@@H]1[C@@H](CO)[C@H](C(=O)NCCc3ccccc3)N(C(=O)CC)[C@H]21 (mixture of isomers),0,1,9,2
Nc1nnc(-c2ccccc2)c(-c2ccccc2)n1,/,0,121*,/
CN1C(=O)c2cc(NC(=O)c3ccc(F)c(F)c3)ccc2OC[C@@H]2O[C@@H](CC(=O)N3CCOCC3)CC[C@@H]21,0,49,16,1
C[C@@H]1CN([C@H](C)CO)C(=O)c2cc(NC(=O)Nc3ccc(C(F)(F)F)cc3)ccc2O[C@H]1CN(C)S(C)(=O)=O,0,59,26,-1
C[C@@H]1CN([C@H](C)CO)C(=O)Cc2cc(NC(=O)C3CCCCC3)ccc2O[C@H]1CN(C)Cc1ccc(Cl)c(Cl)c1,0,-2,139*,2
CCOc1cc(C(=O)NCCOC)ccc1OC,/,-2,120*,/
CCC(C(=O)Nc1c(C)cccc1C)n1c(-c2ccc(=O)[nH]c2)nc2ccccc21 (stereo unspecified),0,/,/,33*
COc1ccccc1S(=O)(=O)N1CC[C@@H]2[C@H]1c1cc(-c3ccc(F)cc3)ccc1N(C)[C@H]2CO,0,-6,-24,-20
CC(C)C#Cc1ccc2c(c1)O[C@H](CN(C)C)[C@H](C)CN([C@H](C)CO)S2(=O)=O,-1,/,-4,-3
COc1cccc(-c2ccc([C@H]3[C@H](CO)N4CCCCN(C(=O)c5ccc(F)cc5)C[C@@H]34)cc2)c1,0,-2,47,37*
C[C@H](CO)N1C[C@H](C)[C@H](CN(C)C(=O)Nc2ccccc2)Oc2ccc(NC(=O)Cc3ccccc3)cc2CC1=O,0,-3,23,17
Cc1cccc(N=c2oc3cc(O)ccc3cc2C(N)=O)c1,/,0,118*,/
Cc1nn(C)cc1NC(=O)C[C@H]1CC[C@@H]2[C@@H](COc3ccc(NC(=O)Nc4cccc(Cl)c4)cc3C(=O)N2C)O1,0,-1,-1,-6
SMILES,XiGFP reactiv,Cneo AK release,C2C12 statin,DENV2 CPE rescue
COc1cccc(CN2CC3(CCN(C)CC3)c3c(n(C)c4cc(OC)ccc34)[C@@H]2CO)c1,0,/,/,11
COc1ccc(C(=O)c2sc3nc(C)cc(-c4cccs4)c3c2N)cc1OC,25*,-3,/,-8
O=C(NC1CCN(C(=O)N2c3ccccc3Sc3ccccc32)CC1)c1ccccc1F,/,1,76*,5
Cc1ccc(CNS(=O)(=O)CCNC(=O)c2ccc3c(c2)OCO3)cc1,0,-2,12,4
CO[C@@H]1CN(C)C(=O)c2ccc(NC(C)=O)cc2OC[C@@H](C)N(C(=O)CN2CCOCC2)C[C@@H]1C,0,1,7,28*
COc1ccccc1Oc1ccc2c(c1)C(=O)N(c1ccc(O)cc1)C2=O,/,0,128*,/

# Screening results (PubChem)
